Experimental data: publication PMC9055537 (RSC Advances, 2020)
Where a SMILES comes first, the peptide text is derived from it. [ ]: non-standard residue; d: D form. Nva = CCC[C@H](N)C(=O)O; Aib = CC(C)(N)C(=O)O

What was measured:
Aβ42 = Aβ42 (Homo sapiens, UniProt P05067); assay: Thioflavin-T fluorescence assay, inhibition of Aβ42 aggregation; format: biochemical; details: 24 h, read-out: % inhibition of Aβ42 aggregation (ThT fluorescence), test peptide 10 μM (1:5), Aβ42 2 μM, co-incubated 24 h at 37 °C, λex 440 nm, λem 485 nm, mean of triplicate
Chain of Aβ42 (P05067 672-713): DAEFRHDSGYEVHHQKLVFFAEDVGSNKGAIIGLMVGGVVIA

preformed Aβ42 fibrils = preformed Aβ42 fibrils (Homo sapiens, UniProt P05067); assay: Thioflavin-T assay, deformation of preformed Aβ42 fibrils; format: biochemical; details: 24 h, Aβ42 2 μM pre-aggregated 24 h
Chain of preformed Aβ42 fibrils (P05067 672-713): as above

PC-12 cells = assay: Cytotoxicity studies, MTT assay; format: cell-based, rat; details: highest tested concentration 20 μM, 6 h, MTT OD570, triplicate
How it was run: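 PC-12 cells were exposed to the test peptide alone at the stated dose for 6 h, with no Aβ added, and viability was read by MTT assay. Untreated cells were set as 100% (positive control). Samples were run in triplicate in three individual experiments and the readings were averaged (<5% variation).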

Row | SMILES | inhibition at 10 µM (Aβ42) [%] | also measured
1 | CC[C@H](C)[C@H](NC(=O)[C@@H](NC(=O)[C@H](N)C(C)C)C(C)C)C(=O)N[C@@H](C)C(N)=O [12a, D -Val-Val-Ile-Ala-NH2] (H-[dV]VIA-NH2) | 82.1 | 
2 | CC[C@H](C)[C@H](NC(=O)[C@@H](NC(=O)[C@@H](N)Cc1ccccc1)C(C)C)C(=O)N[C@@H](C)C(N)=O [12b, Phe-Val-Ile-Ala-NH2] (H-FVIA-NH2) | 77.6 | 
3 | CC[C@H](C)[C@H](NC(=O)[C@@H](NC(=O)[C@H](N)Cc1ccccc1)C(C)C)C(=O)N[C@@H](C)C(N)=O [12c, D-Phe-Val-Ile-Ala-NH2] (H-[dF]VIA-NH2) |  | % Deformation of preformed Aβ42 fibrils (preformed Aβ42 fibrils; test peptide 0.5 μM (1:0.1)): 33.7%; % Deformation of preformed Aβ42 fibrils (preformed Aβ42 fibrils; test peptide 1 μM (1:0.5)): 34.9%; % Deformation of preformed Aβ42 fibrils (preformed Aβ42 fibrils; test peptide 2 μM (1:1)): 57.5%; cytotoxicity, % viable PC-12 cells (PC-12 cells): negligible cytotoxicity
4 | CC[C@H](C)[C@H](NC(=O)[C@@H](NC(=O)[C@H]1CCCN1)C(C)C)C(=O)N[C@@H](C)C(N)=O [12d, D -Pro-Val-Ile-Ala-NH2] (H-[dP]VIA-NH2) | 39.8 | 
5 | CCC[C@H](N)C(=O)N[C@H](C(=O)N[C@H](C(=O)N[C@@H](C)C(N)=O)[C@@H](C)CC)C(C)C [12e, Nva-Val-Ile-Ala-NH2] (H-[Nva]VIA-NH2) | 70.3 | 

Further lines, with some results ahead:

Row | inhibition at 10 µM (Aβ42) [%] | SMILES | also measured
6 | 15.7 | CC[C@H](C)[C@H](NC(=O)[C@H](NC(=O)[C@@H](N)C(C)C)C(C)C)C(=O)N[C@@H](C)C(N)=O [13a, Val-D-Val-Ile-Ala-NH2] (H-V[dV]IA-NH2) | 
7 | 49.4 | CC[C@@H](C)[C@@H](NC(=O)[C@@H](N)C(C)C)C(=O)N[C@H](C(=O)N[C@@H](C)C(N)=O)[C@@H](C)CC [13b, Val-D-Ile-Ile-Ala-NH2] (H-V[dI]IA-NH2) | 
8 | 45.3 | CC[C@H](C)[C@H](NC(=O)C(C)(C)NC(=O)[C@@H](N)C(C)C)C(=O)N[C@@H](C)C(N)=O [13d, Val-Aib-Ile-Ala-NH2] (H-V[Aib]IA-NH2) | 
9 | 21.8 | CC[C@@H](C)[C@@H](NC(=O)[C@@H](NC(=O)[C@@H](N)C(C)C)C(C)C)C(=O)N[C@@H](C)C(N)=O [14a, Val-Val-D-Ile-Ala-NH2] (H-VV[dI]A-NH2) | 
10 | 0 | CC(C)C[C@H](NC(=O)[C@@H](NC(=O)[C@@H](N)C(C)C)C(C)C)C(=O)N[C@@H](C)C(N)=O [14b, Val-Val-Leu-Ala-NH2] (H-VVLA-NH2) | 
11 | 23.2 | CC[C@H](C)[C@H](NC(=O)[C@@H](NC(=O)[C@@H](N)C(C)C)C(C)C)C(=O)N[C@H](C)C(N)=O [15a, Val-Val-Ile-D-Ala-NH2] (H-VVI[dA]-NH2) | 
12 | 35.1 | CC[C@H](C)[C@H](NC(=O)[C@@H](NC(=O)[C@@H](N)C(C)C)C(C)C)C(=O)NC(C)(C)C(N)=O [15b, Val-Val-Ile-Aib-NH2] (H-VVI[Aib]-NH2) | 
13 | 11 | CC[C@H](C)[C@H](NC(=O)[C@@H](NC(=O)[C@@H](N)C(C)C)C(C)C)C(=O)N[C@H](C(N)=O)C(C)C [15d, Val-Val-Ile-Val-NH2] (H-VVIV-NH2) | 
14 | 31.2 | CC[C@H](C)[C@H](NC(=O)[C@@H](NC(=O)[C@@H](N)C(C)C)C(C)C)C(=O)N[C@@H](CC(C)C)C(N)=O [15e, Val-Val-Ile-Leu-NH2] (H-VVIL-NH2) | 
15 | 14.2 | CC[C@H](C)[C@H](NC(=O)[C@@H]1CCCN1C(=O)[C@@H]1CCCN1)C(=O)N[C@@H](C)C(N)=O [16a, Pro-Pro-Ile-Ala-NH2] (H-PPIA-NH2) | 
